Experimental data from ChEMBL document CHEMBL1131454 (J Med Chem, 1998).

Experiments:
[1] = target: T1, Androgen receptor (Homo sapiens, UniProt P10275)
T1 sequence (P10275 whole entry): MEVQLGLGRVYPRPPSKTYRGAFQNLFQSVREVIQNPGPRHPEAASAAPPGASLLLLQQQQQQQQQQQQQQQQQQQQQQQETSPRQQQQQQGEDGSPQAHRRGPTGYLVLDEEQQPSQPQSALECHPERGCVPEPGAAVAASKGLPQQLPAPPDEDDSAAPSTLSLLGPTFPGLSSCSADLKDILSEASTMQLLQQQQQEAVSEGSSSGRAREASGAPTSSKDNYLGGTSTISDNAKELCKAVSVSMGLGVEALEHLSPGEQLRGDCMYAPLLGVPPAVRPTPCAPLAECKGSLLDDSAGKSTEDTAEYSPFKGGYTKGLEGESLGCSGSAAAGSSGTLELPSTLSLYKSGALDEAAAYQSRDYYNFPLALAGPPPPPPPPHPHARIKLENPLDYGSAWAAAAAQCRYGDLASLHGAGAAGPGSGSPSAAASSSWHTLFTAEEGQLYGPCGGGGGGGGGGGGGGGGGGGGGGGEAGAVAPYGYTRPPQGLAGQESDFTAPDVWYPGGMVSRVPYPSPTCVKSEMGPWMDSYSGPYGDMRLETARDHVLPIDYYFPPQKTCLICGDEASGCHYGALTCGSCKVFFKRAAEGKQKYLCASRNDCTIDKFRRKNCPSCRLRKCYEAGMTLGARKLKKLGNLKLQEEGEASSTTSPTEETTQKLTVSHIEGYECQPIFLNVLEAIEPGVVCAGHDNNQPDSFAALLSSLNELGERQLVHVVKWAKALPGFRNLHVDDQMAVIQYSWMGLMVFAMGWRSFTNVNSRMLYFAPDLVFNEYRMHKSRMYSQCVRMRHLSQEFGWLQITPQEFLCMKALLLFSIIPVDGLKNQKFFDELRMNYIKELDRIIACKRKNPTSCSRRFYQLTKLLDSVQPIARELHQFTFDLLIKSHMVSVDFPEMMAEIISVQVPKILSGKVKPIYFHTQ

[2] = target: T2, Progesterone receptor (Homo sapiens) (UniProt P06401); test: Agonist efficacy for human progesterone receptor (hPR) was compared to that of progesterone (100%); type: functional
T2 sequence (whole entry): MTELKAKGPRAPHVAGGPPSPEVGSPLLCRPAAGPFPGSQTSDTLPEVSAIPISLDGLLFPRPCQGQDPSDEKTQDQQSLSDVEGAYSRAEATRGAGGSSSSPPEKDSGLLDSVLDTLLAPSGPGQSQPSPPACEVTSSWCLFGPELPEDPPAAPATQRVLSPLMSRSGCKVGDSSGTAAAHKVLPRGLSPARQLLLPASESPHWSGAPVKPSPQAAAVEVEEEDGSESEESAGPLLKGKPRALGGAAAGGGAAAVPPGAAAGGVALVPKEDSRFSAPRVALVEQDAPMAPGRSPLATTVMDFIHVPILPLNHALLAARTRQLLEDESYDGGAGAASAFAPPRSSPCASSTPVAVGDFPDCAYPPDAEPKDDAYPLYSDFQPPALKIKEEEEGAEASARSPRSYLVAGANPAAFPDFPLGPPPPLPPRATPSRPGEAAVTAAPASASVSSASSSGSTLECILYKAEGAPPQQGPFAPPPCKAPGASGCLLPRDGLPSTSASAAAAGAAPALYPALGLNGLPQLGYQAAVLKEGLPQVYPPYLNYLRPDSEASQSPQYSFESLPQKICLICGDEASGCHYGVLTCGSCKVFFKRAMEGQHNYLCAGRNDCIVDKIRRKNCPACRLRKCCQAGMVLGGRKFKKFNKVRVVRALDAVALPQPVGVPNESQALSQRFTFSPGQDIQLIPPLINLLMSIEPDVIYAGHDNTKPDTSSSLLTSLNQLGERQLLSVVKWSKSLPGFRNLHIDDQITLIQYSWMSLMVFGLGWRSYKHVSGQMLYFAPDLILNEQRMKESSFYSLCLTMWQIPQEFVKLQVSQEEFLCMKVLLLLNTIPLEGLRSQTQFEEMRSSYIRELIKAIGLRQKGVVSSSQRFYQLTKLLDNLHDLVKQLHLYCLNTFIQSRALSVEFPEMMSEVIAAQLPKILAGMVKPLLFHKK
Procedure, shortened: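 Cotransfection assay in CV-1 cells transiently transfected by calcium phosphate coprecipitation with hPR plasmid, MTV-LUC reporter, pRS-β-Gal and filler DNA. Full dose–response curves from 10^-12 to 10^-5 M were run. […] Values are the mean of at least three experiments with triplicate determinations, or of two experiments, or a single experiment.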

[3] = target: T3, Mineralocorticoid receptor (Homo sapiens, UniProt P08235); test: Antagonistic activity was determined in Human mineralocorticoid receptor(hMR) of CV-1 cells in cotransfection assay.; type: functional, cell-based
T3 sequence (P08235 whole entry): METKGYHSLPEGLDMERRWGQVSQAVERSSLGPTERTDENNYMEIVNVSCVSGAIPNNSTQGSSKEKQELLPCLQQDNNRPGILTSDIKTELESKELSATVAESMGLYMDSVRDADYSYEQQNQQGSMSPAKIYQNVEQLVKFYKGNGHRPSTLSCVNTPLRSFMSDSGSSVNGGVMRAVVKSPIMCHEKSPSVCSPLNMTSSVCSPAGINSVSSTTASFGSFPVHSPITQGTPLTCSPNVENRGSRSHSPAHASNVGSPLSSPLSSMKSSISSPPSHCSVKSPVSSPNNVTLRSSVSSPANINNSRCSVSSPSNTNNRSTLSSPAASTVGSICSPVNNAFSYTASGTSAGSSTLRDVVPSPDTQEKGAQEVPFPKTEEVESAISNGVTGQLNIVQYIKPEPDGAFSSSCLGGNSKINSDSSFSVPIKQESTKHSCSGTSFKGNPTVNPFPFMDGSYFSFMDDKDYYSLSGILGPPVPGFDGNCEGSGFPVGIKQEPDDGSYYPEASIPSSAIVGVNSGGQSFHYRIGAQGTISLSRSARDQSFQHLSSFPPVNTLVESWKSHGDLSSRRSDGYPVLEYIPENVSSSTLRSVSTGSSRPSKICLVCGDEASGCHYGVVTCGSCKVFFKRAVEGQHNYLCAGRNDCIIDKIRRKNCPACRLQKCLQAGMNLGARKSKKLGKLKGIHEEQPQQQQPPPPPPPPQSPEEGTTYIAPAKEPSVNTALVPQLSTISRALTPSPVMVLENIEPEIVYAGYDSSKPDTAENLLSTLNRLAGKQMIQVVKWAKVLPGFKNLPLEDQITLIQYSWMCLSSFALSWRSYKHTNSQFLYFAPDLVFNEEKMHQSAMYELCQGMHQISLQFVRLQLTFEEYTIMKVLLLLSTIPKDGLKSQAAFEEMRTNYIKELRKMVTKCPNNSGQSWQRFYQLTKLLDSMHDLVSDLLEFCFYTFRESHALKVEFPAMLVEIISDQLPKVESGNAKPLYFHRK

SMILES | Ki [1] [nM] | Efficacy [2] [%] | IC50 [3] [nM]
CC1=CC(C)(C)Nc2ccc3c(c21)C(c1ccc(Cl)c(Cl)c1)Oc1ccccc1-3 (stereo not given) | 5830 | 66 | 1060
CC1=CC(C)(C)Nc2ccc3c(c21)C(c1cc(C)cc(Br)c1)Oc1ccccc1-3 (stereo not given) | 3500 | 65 | > 10000
CC1=CC(C)(C)Nc2ccc3c(c21)C(c1cccc(Cl)c1)Oc1ccccc1-3 (stereo not given) | 1530 | 76 | 748
CC1=CC(C)(C)Nc2ccc3c(c21)C(c1cc(Cl)cc(Cl)c1)Oc1ccccc1-3 (stereo not given) | 2580 | 57 | > 10000
CC1=CC(C)(C)Nc2ccc3c(c21)C(c1ccc(Cl)cc1)Oc1ccccc1-3 (stereo not given) | 2680 |  | 1520
CC1=CC(C)(C)Nc2ccc3c(c21)C(c1ccc(Br)cc1)Oc1ccccc1-3 (stereo not given) | > 10000 | 59 | 977

Continued by falling Ki [1], values first:

Ki [1] [nM] | Efficacy [2] [%] | IC50 [3] [nM] | SMILES
2330 | 59 | 1590 | CC1=CC(C)(C)Nc2ccc3c(c21)C(c1ccc(C)cc1)Oc1ccccc1-3 (stereo not given)
2140 | 77 | 1070 | CC1=CC(C)(C)Nc2ccc3c(c21)C(c1cccc(Br)c1)Oc1ccccc1-3 (stereo not given)
1860 | 68 | 2030 | CC1=CC(C)(C)Nc2ccc3c(c21)C(c1ccc(Cl)c(C)c1)Oc1ccccc1-3 (stereo not given)
1580 | 83 | 1000 | CC1=CC(C)(C)Nc2ccc3c(c21)C(c1ccc(C)c(F)c1)Oc1ccccc1-3 (stereo not given)
1460 | 59 | 1360 | CC1=CC(C)(C)Nc2ccc3c(c21)C(c1ccc(Cl)c(F)c1)Oc1ccccc1-3 (stereo not given)
795 | 96 | 2220 | CC1=CC(C)(C)Nc2ccc3c(c21)C(c1cccc(C(F)(F)F)c1)Oc1ccccc1-3 (stereo not given)
